Measurements as given in ChEMBL document CHEMBL1133544, “Formaldehyde-induced alkylation of a 2'-aminoglucose rebeccamycin derivative to both A.T and G.C base pairs in DNA” (J Med Chem, 2000).
Values joined by “and” are separate entries in the source; they are usually repeats but may differ in a detail not shown here. Identical values can stand only once.

Key:
[1] = Delta Tm value ( Tmdrug-DNA )-TmDNA ) was obtained for the covalently cross-linked compound in the presence of formaldehyde using twice of poly(dA-dT) at 0.05 M; assay type: ADME
How it was run: (§1)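 The preformed drug–nucleic acid complex, at the stated drug/DNA ratio, was treated with HCHO before melting. Melting was done in BPE buffer pH 7.0 with 20 μM nucleotide, monitored at 260 nm, heating 20–100 °C at 1 °C/min. Tm is the hyperchromic transition midpoint, and ΔTm is taken relative to free nucleic acid. Each drug concentration was run in duplicate.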

[2] = Delta Tm value ( Tmdrug-DNA )-TmDNA ) was obtained for the covalently cross-linked compound in the presence of formaldehyde using twice of poly(dA-dT) at 0.25 M; assay type: ADME; how it was run: as §1
[3] = Delta Tm value ( Tmdrug-DNA )-TmDNA ) was obtained for the covalently cross-linked compound in the presence of formaldehyde using twice of poly(dA-dT) at 0.1 M; assay type: ADME; how it was run: as §1
[4] = test system: poly(dA-dC)·poly(dG-dT) (synthetic); test: Delta Tm value ( Tmdrug-DNA )-TmDNA ) was obtained for the covalently cross-linked compound in the absence of formaldehyde using poly(dA-dC).poly(dG-dT) at 0.1 M; settings: in vitro
[5] = Delta Tm value (Tm(drug-DNA)-Tm(DNA)) was determined for the covalently cross-linked compound in the presence of formaldehyde using calf thymus DNA at 0.05 M; assay type: ADME; settings: cattle; how it was run: as §1
[6] = Delta Tm value (Tm(drug-DNA)-Tm(DNA)) was obtained for the covalently cross-linked compound in the absence of formaldehyde using twice of poly(dI-dC); assay type: ADME
How it was run: (§2)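 Drug added to nucleic acid at the stated drug/DNA ratio with no HCHO, in BPE buffer pH 7.0 (6 mM Na2HPO4, 2 mM NaH2PO4, 1 mM EDTA). DNA or polynucleotide at 20 μM nucleotide. Absorbance read at 260 nm while heating 20–100 °C at 1 °C/min. Tm taken as the midpoint of the hyperchromic transition; ΔTm = Tm(drug–DNA) − Tm(DNA). Duplicate determinations at each drug concentration.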

[7] = Delta Tm value ( Tmdrug-DNA )-TmDNA ) was obtained for the covalently cross-linked compound in the absence of formaldehyde using calf thymus DNA.; assay type: ADME; settings: cattle; how it was run: as §2
Bos taurus [8] = species on record: Bos taurus; test: Delta Tm value ( Tmdrug-DNA )-TmDNA ) was obtained for the covalently cross-linked compound in the presence of formaldehyde using calf thymus DNA.; assay type: ADME; settings: cattle; how it was run: as §1
[9] = Delta Tm value ( Tmdrug-DNA )-TmDNA ) was obtained for the covalently cross-linked compound in the presence of formaldehyde using poly(dA-dC).poly(dG-dT) at 0.1 M; assay type: ADME; how it was run: as §1
[10] = test system: poly(dA-dC)·poly(dG-dT) (synthetic); test: Delta Tm value ( Tmdrug-DNA )-TmDNA ) was obtained for the covalently cross-linked compound in the presence of formaldehyde using poly(dA-dC).poly(dG-dT); settings: in vitro
Bos taurus [11] = species on record: Bos taurus; test: Delta Tm value ( Tmdrug-DNA )-TmDNA ) was obtained for the covalently cross-linked compound in the absence of formaldehyde using calf thymus DNA at 0.1 M; assay type: ADME; settings: cattle; how it was run: as §2
[12] = test system: poly(dA-dC)·poly(dG-dT) (synthetic); test: Delta Tm value ( Tmdrug-DNA )-TmDNA ) was obtained for the covalently cross-linked compound in the absence of formaldehyde using poly(dA-dC).poly(dG-dT); settings: in vitro
[13] = Delta Tm value (Tm(drug-DNA)-Tm(DNA)) was obtained for the covalently cross-linked compound in the absence of formaldehyde using twice of poly(dI-dC) at 0.05 M; assay type: ADME; how it was run: as §2
[14] = Delta Tm value ( Tmdrug-DNA )-TmDNA ) was obtained for the covalently cross-linked compound in the presence of formaldehyde using poly(dA-dC).poly(dG-dT) at 0.25 M; assay type: ADME; how it was run: as §1
[15] = Delta Tm value ( Tmdrug-DNA )-TmDNA ) was obtained for the covalently cross-linked compound in the presence of formaldehyde using twice of poly(dA-dT); assay type: ADME; how it was run: as §1
Bos taurus [16] = species on record: Bos taurus; test: Delta Tm value ( Tmdrug-DNA )-TmDNA ) was obtained for the covalently cross-linked compound in the presence of formaldehyde using calf thymus DNA at 1 M; assay type: ADME; settings: cattle; how it was run: as §1
[17] = test system: poly(dA-dC)·poly(dG-dT) (synthetic); test: Delta Tm value ( Tmdrug-DNA )-TmDNA ) was obtained for the covalently cross-linked compound in the absence of formaldehyde using poly(dA-dC).poly(dG-dT) at 0.05 M; settings: in vitro
[18] = test system: [poly(dA-dT)]2 (synthetic); test: Delta Tm value ( Tmdrug-DNA )-TmDNA ) was obtained for the covalently cross-linked compound in the absence of formaldehyde using twice of poly(dA-dT) at 0.25 M; settings: in vivo
Bos taurus [19] = species on record: Bos taurus; test: Delta Tm value ( Tmdrug-DNA )-TmDNA ) was obtained for the covalently cross-linked compound in the absence of formaldehyde using calf thymus DNA at 0.25 M; assay type: ADME; settings: cattle; how it was run: as §2
[20] = Delta Tm value (Tm(drug-DNA)-Tm(DNA)) was obtained for the covalently cross-linked compound in the absence of formaldehyde using twice of poly(dI-dC) at 0.25 M; assay type: ADME; how it was run: as §2
[21] = test system: [poly(dA-dT)]2 (synthetic); test: Delta Tm value ( Tmdrug-DNA )-TmDNA ) was obtained for the covalently cross-linked compound in the absence of formaldehyde using twice of poly(dA-dT); settings: in vivo
Bos taurus [22] = species on record: Bos taurus; test: Delta Tm value ( Tmdrug-DNA )-TmDNA ) was obtained for the covalently cross-linked compound in the presence of formaldehyde using calf thymus DNA at 0.5 M; assay type: ADME; settings: cattle; how it was run: as §1
Bos taurus [23] = species on record: Bos taurus; test: Delta Tm value ( Tmdrug-DNA )-TmDNA ) was obtained for the covalently cross-linked compound in the presence of formaldehyde using calf thymus DNA at 0.25 M; assay type: ADME; settings: cattle; how it was run: as §1
[24] = Delta Tm value ( Tmdrug-DNA )-TmDNA ) was obtained for the covalently cross-linked compound in the presence of formaldehyde using twice of poly(dA-dT) at 0.5 M; assay type: ADME; how it was run: as §1
[25] = Delta Tm value ( Tmdrug-DNA )-TmDNA ) was obtained for the covalently cross-linked compound in the presence of formaldehyde using twice of poly(dI-dC) at 0.05 M; assay type: ADME; how it was run: as §1
Bos taurus [26] = species on record: Bos taurus; test: Delta Tm value ( Tmdrug-DNA )-TmDNA ) was obtained for the covalently cross-linked compound in the absence of formaldehyde using calf thymus DNA at 1 M; assay type: ADME; settings: cattle; how it was run: as §2
[27] = test system: [poly(dA-dT)]2 (synthetic); test: Delta Tm value ( Tmdrug-DNA )-TmDNA ) was obtained for the covalently cross-linked compound in the absence of formaldehyde using twice of poly(dA-dT) at 0.05 M; settings: in vivo
[28] = test system: [poly(dA-dT)]2 (synthetic); test: Delta Tm value ( Tmdrug-DNA )-TmDNA ) was obtained for the covalently cross-linked compound in the absence of formaldehyde using twice of poly(dA-dT) at 0.1 M; settings: in vivo
[29] = test system: poly(dA-dC)·poly(dG-dT) (synthetic); test: Delta Tm value ( Tmdrug-DNA )-TmDNA ) was obtained for the covalently cross-linked compound in the absence of formaldehyde using poly(dA-dC).poly(dG-dT) at 0.25 M; settings: in vitro
Bos taurus [30] = species on record: Bos taurus; test: Delta Tm value ( Tmdrug-DNA )-TmDNA ) was obtained for the covalently cross-linked compound in the absence of formaldehyde using calf thymus DNA at 0.5 M; assay type: ADME; settings: cattle; how it was run: as §2
Bos taurus [31] = species on record: Bos taurus; test: Delta Tm value ( Tmdrug-DNA )-TmDNA ) was obtained for the covalently cross-linked compound in the presence of formaldehyde using calf thymus DNA at 0.1 M; assay type: ADME; settings: cattle; how it was run: as §1
[32] = Delta Tm value ( Tmdrug-DNA )-TmDNA ) was obtained for the covalently cross-linked compound in the presence of formaldehyde using poly(dA-dC).poly(dG-dT) at 0.05 M; assay type: ADME; how it was run: as §1
[33] = Delta Tm value (Tm(drug-DNA)-Tm(DNA)) was determined for the covalently cross-linked compound in the presence of formaldehyde using twice of poly(dI-dC) at 0.25 M; assay type: ADME; how it was run: as §1
Bos taurus [34] = species on record: Bos taurus; test: Delta Tm value ( Tmdrug-DNA )-TmDNA ) was obtained for the covalently cross-linked compound in the absence of formaldehyde using calf thymus DNA at 0.05 M; assay type: ADME; settings: cattle; how it was run: as §2

Delta Tm [1]: 5.9 °C
Delta Tm [2]: 31 °C
Delta Tm [3]: 11.9 °C
Delta Tm [4]: 1.8 °C
Delta Tm [5]: 6 °C
Delta Tm [6]: 0 °C and -1 °C
Delta Tm [7]: 0 °C
Delta Tm (Bos taurus [8]): 0 °C
Delta Tm [9]: 12.4 °C
Delta Tm [10]: -2 °C
Delta Tm (Bos taurus [11]): 4 °C
Delta Tm [12]: 0 °C
Delta Tm [13]: 2 °C
Delta Tm [14]: 21.2 °C
Delta Tm [15]: 0 °C
Delta Tm (Bos taurus [16]): 28.7 °C
Delta Tm [17]: 1 °C
Delta Tm [18]: 4.8 °C
Delta Tm (Bos taurus [19]): 6.7 °C
Delta Tm [20]: 8.9 °C
Delta Tm [21]: 0 °C
Delta Tm (Bos taurus [22]): 26.2 °C
Delta Tm (Bos taurus [23]): 22.3 °C
Delta Tm [24]: 50.8 °C
Delta Tm [25]: 3.1 °C
Delta Tm (Bos taurus [26]): 6.7 °C
Delta Tm [27]: 2 °C
Delta Tm [28]: 3 °C
Delta Tm [29]: 2.9 °C
Delta Tm (Bos taurus [30]): 6.5 °C
Delta Tm (Bos taurus [31]): 11.9 °C
Delta Tm [32]: 6.7 °C
Delta Tm [33]: 10 °C
Delta Tm (Bos taurus [34]): 2 °C
Compound: COC1C(CO)OC(n2c3ccccc3c3c4c(c5c6ccccc6[nH]c5c32)C(=O)N(N)C4=O)C(N)C1O (centres undefined)
